Data taken from ChEMBL document CHEMBL4425113, “Chromenopyrazole, a Versatile Cannabinoid Scaffold with in Vivo Activity in a Model of Multiple Sclerosis” (J Med Chem, 2016).
The source made the active and inactive calls. The rule behind the calls is not given here.

How the values were obtained:
Cannabinoid receptor 1 [1] = molecular target: T1, Cannabinoid receptor 1 (Homo sapiens, UniProt P21554); assay: biochemical; format: cell-based, HEK293
Cannabinoid receptor 2 [2] = molecular target: T2, Cannabinoid receptor 2 (Homo sapiens, UniProt P34972); assay: Displacement of [3H]-CP55940 from human CB2 receptor expressed in HEK293 cell membranes after 90 mins by liquid scintillation counting method
Homo sapiens [3] = species on record: Homo sapiens; assay: Selectivity ratio of Ki for human CB1 receptor to Ki for human CB2 receptor
Summary of the method: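 Membranes from cells transfected with hCB1 (8 μg/well; Tris 50 mM, MgCl2 5 mM, EDTA 2.5 mM, BSA 0.5 mg/mL, pH 7.4) or hCB2 (4 μg/well; EGTA 2.5 mM, BSA 1 mg/mL, pH 7.5); [3H]CP55940, 90 min at 30 °C. […] Nonspecific binding 10 μM WIN55212-2; GF/C filtration, scintillation; ≥3 experiments in triplicate.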

Homo sapiens [4] = species on record: Homo sapiens; assay: Selectivity ratio of Ki for human CB2 receptor to Ki for human CB1 receptor
Cannabinoid receptor 2 [5] = molecular target: T2, Cannabinoid receptor 2; assay: Agonist activity at human CB2 receptor expressed in HEK293 cell membranes assessed as inhibition of forskolin-stimulated cAMP accumulation after 60 mins by HTRF assay; format: functional, cell-based
Cannabinoid receptor 2 [6] = molecular target: T2, Cannabinoid receptor 2; assay: Antagonist activity at human CB2 receptor expressed in HEK293 cell membranes assessed as inhibition of CP55940-mediated suppression of forskolin-stimulated cAMP accumulation at 1 uM after 60 mins by HTRF assay; format: functional, cell-based
Cannabinoid receptor 2 [7] = molecular target: T2, Cannabinoid receptor 2; assay: Antagonist activity at human CB2 receptor expressed in HEK293 cell membranes assessed as inhibition of CP55940-mediated suppression of forskolin-stimulated cAMP accumulation at 200 nM after 60 mins by HTRF assay; format: functional, cell-based
Cannabinoid receptor 2 [8] = molecular target: T2, Cannabinoid receptor 2; assay: Agonist activity at human CB2 receptor expressed in HEK293 cell membranes assessed as inhibition of forskolin-stimulated cAMP accumulation at 200 nM after 60 mins by HTRF assay; format: functional, cell-based
Summary of the method: (§1)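 HEK293 cells stably expressing hCB2, 5.000 cells/well, forskolin-stimulated; Lance-Ultra TR-FRET cAMP kit, 60 min room temperature with HTRF reagents; 665/620 nm ratio converted to cAMP via standard curve; forskolin level set to 100%.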

Cannabinoid receptor 2 [9] = molecular target: T2, Cannabinoid receptor 2; assay: Agonist activity at human CB2 receptor expressed in HEK293 cell membranes assessed as inhibition of forskolin-stimulated cAMP accumulation at 1 uM after 60 mins by HTRF assay; format: functional, cell-based
Summary of the method: as §1

Cannabinoid receptor 2 [10] = molecular target: T2, Cannabinoid receptor 2; assay: Agonist activity at human CB2 receptor expressed in HEK293 cell membranes assessed as induction of [35S]-GTPgammaS binding after 60 mins by liquid scintillation spectrometric method; format: functional
Cannabinoid receptor 2 [11] = molecular target: T2, Cannabinoid receptor 2; assay: Partial agonist activity at human CB2 receptor expressed in HEK293 cell membranes assessed as inhibition of forskolin-stimulated cAMP accumulation at 200 nM after 60 mins by HTRF assay; format: functional, cell-based
Summary of the method: as §1

Cannabinoid receptor 2 [12] = molecular target: T2, Cannabinoid receptor 2; assay: Partial agonist activity at human CB2 receptor expressed in HEK293 cell membranes assessed as inhibition of forskolin-stimulated cAMP accumulation at 1 uM after 60 mins by HTRF assay; format: functional, cell-based
Summary of the method: as §1

Cannabinoid receptor 1 [13] = molecular target: T1, Cannabinoid receptor 1; assay: Agonist activity at human CB1 receptor expressed in HEK293 cell membranes assessed as induction of [35S]-GTPgammaS binding after 60 mins by liquid scintillation spectrometric method; format: functional
[14] = Binding affinity to PDEA modified AGP (unknown origin) at 40 uM by surface plasmon resonance method; format: ADME; settings: human, isolated protein

T1 sequence (P21554 whole entry): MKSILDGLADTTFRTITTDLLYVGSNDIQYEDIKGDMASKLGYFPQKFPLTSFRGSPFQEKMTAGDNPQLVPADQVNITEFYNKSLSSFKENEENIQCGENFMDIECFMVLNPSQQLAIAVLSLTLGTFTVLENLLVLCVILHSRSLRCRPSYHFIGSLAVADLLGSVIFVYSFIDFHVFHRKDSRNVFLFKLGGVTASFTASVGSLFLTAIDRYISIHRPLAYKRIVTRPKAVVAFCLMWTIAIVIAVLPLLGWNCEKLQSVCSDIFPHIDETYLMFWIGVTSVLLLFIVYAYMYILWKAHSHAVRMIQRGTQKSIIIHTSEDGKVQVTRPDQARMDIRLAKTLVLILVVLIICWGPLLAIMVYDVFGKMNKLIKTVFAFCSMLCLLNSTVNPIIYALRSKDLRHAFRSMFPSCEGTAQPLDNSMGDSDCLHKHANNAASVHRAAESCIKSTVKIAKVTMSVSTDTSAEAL
T2 sequence (P34972 whole entry): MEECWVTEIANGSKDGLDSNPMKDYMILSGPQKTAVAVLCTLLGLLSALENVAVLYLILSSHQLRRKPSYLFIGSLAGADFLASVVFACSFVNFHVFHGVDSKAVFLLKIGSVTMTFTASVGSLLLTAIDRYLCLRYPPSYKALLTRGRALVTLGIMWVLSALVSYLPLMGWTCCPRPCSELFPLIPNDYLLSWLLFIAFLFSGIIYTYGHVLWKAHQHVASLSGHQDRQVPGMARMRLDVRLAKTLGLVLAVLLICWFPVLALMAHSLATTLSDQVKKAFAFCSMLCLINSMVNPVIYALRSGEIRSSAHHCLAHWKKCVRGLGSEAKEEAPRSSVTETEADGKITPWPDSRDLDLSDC

SMILES | Ki (Cannabinoid receptor 1 [1]) [nM] | Ki (Cannabinoid receptor 2 [2]) [nM] | Ratio Ki (Homo sapiens [3]) | other results
CCCCCCC(C)(C)c1cc(OCCCO)c2c(c1)OC(C)(C)c1cn(C)nc1-2 | > 40000 | 364 | > 110 | 
CCCCCCC(C)(C)c1cc(O)c2c(c1)OC(C)(C)c1cn(C)nc1-2 |  |  |  | Ki (Cannabinoid receptor 1 [1]; hek293): 14.2 nM; Ratio Ki (Homo sapiens [4]): > 2500
CCCC(C)(C)c1ccc2c(c1)OC(C)(C)[C@@H]1CC=C(C)C[C@@H]21 |  |  |  | Emax (Cannabinoid receptor 2 [5]): 98%; IC50 (Cannabinoid receptor 2 [5]): 81.8 nM
CCCCCCC(C)(C)c1cc(OCc2ccccc2)c2c(c1)OC(C)(C)c1cnn(-c3ccc(Cl)cc3Cl)c1-2 | > 40000 | > 40000 |  | 
CCCCCCC(C)(C)c1cc(OCCCO)c2c(c1)OC(C)(C)c1cn(CC)nc1-2 | > 40000 | 97.4 | > 411 | inhibition (Cannabinoid receptor 2 [6]): Active
CCCCCCC(C)(C)c1cc(OCCO)c2c(c1)OC(C)(C)c1cn(C)nc1-2 | 1090 | 39.8 | 27.2 | inhibition (Cannabinoid receptor 2 [7]): inactive
CCCCCCC(C)(C)c1cc(OCCO)c2c(c1)OC(C)(C)c1cn[nH]c1-2 | 64.8 | 3.6 | 18 | inhibition (Cannabinoid receptor 2 [8]): Active; inhibition (Cannabinoid receptor 2 [9]): Active; Emax (Cannabinoid receptor 2 [5]): 95%; IC50 (Cannabinoid receptor 2 [5]): 21.6 nM; Emax (Cannabinoid receptor 2 [10]): 110%
CCCCCCC(C)(C)c1cc(O)c2c(c1)OC(C)(C)c1cn(CO)nc1-2 | 218 | 59.4 | 3.7 | 
CCCCCCC(C)(C)c1cc(OCc2ccccc2)c2c(c1)OC(C)(C)c1cn[nH]c1-2 | 22.4 | 93.3 |  | Ratio Ki (Homo sapiens [4]): 4.2; inhibition (Cannabinoid receptor 2 [11]): Active; inhibition (Cannabinoid receptor 2 [12]): Active; EC50 (Cannabinoid receptor 1 [13]): 191 nM
CCCCCCC(C)(C)c1cc(O)c2c(c1)OC(C)(C)c1cnn(CC)c1-2 |  |  |  | Ki (Cannabinoid receptor 1 [1]; hek293): 4.5 nM; Ratio Ki (Homo sapiens [4]): > 8000
CCCCC/C=C\C/C=C\C/C=C\C/C=C\CCCC(=O)NCCO [ANANDAMIDE] |  |  |  | PB [14]: Active
CCCCCCC(C)(C)c1cc(OC)c2c(c1)OC(C)(C)c1cn(CC)nc1-2 | 2930 | 92.6 | 31.8 | inhibition (Cannabinoid receptor 2 [11]): Active; inhibition (Cannabinoid receptor 2 [12]): Active; PB [14]: Active
CCCCCCC(C)(C)c1cc(OCCCO)c2c(c1)OC(C)(C)c1cn[nH]c1-2 | 450 | 26 | 17.3 | inhibition (Cannabinoid receptor 2 [11]): Active; inhibition (Cannabinoid receptor 2 [12]): Active; PB [14]: Active
CCCCCCC(C)(C)c1cc(OC)c2c(c1)OC(C)(C)c1cn[nH]c1-2 | 272 | 87.1 | 3.1 | PB [14]: Active
CCCCCCC(C)(C)c1cc(OCc2ccccc2)c2c(c1)OC(C)(C)c1cnn(-c3ccc(Cl)c(Cl)c3)c1-2 | > 40000 | 3740 | > 10.7 | 
CCCCCCC(C)(C)c1cc(OC)c2c(c1)OC(C)(C)c1cnn(-c3ccc(Cl)cc3Cl)c1-2 | 1690 | 1490 |  | 
CCCCCCC(C)(C)c1cc(O)c2c(c1)OC(C)(C)c1cn[nH]c1-2 |  |  |  | Ki (Cannabinoid receptor 1 [1]; hek293): 28.5 nM; Ratio Ki (Homo sapiens [4]): > 1400
CCCCCCC(C)(C)c1cc(O)c2c(c1)OC(C)(C)c1cnn(-c3cc(F)cc(F)c3)c1-2 | > 40000 | > 40000 |  | 
CCCCCCC(C)(C)c1cc(OCC)c2c(c1)OC(C)(C)c1cnn(-c3ccc(Cl)c(Cl)c3)c1-2 | > 40000 | 3540 | > 11.3 | 
CCCCCCC(C)(C)c1cc(OCCCO)c2c(c1)OC(C)(C)c1cnn(CC)c1-2 | 1610 | 440 | 3.6 | 
CCCCCCC(C)(C)c1cc(OC)c([C@H]2C=C(CO)[C@@H]3C[C@H]2C3(C)C)c(OC)c1 |  |  |  | Emax (Cannabinoid receptor 2 [10]): 91%
CCCCCCC(C)(C)c1cc(OCc2ccccc2)c2c(c1)OC(C)(C)c1cn(CC)nc1-2 | 671 | 212 | 3.1 | 
CCCCCCC(C)(C)c1cc(O)c2c(c1)OC(C)(C)c1cn(CCO)nc1-2 | 54.4 | 39.6 | 1.4 | EC50 (Cannabinoid receptor 1 [13]): 299 nM

SMILES | Ki (Cannabinoid receptor 1 [1]) [nM] | Ki (Cannabinoid receptor 2 [2]) [nM] | Ratio Ki (Homo sapiens [3]) | other results
CCCCCCC(C)(C)c1cc(O)c2c(c1)OC(C)(C)c1cnn(C3CCCCC3)c1-2 | 1140 | 53.7 | 21.5 | PB [14]: Active
CCCCCCC(C)(C)c1cc(OC)c2c(c1)OC(C)(C)c1cnn(CC)c1-2 | 5040 | 159 | 31.6 | inhibition (Cannabinoid receptor 2 [11]): Active; inhibition (Cannabinoid receptor 2 [12]): Active
CCCCCCC(C)(C)c1cc(OCc2ccccc2)c2c(c1)OC(C)(C)c1cnn(CC)c1-2 | 614 | 296 | 2 | 
CCCCCCC(C)(C)c1cc(O)c2c(c1)OC(C)(C)c1cn(CC)nc1-2 |  |  |  | Ki (Cannabinoid receptor 1 [1]; hek293): 18.6 nM; Ratio Ki (Homo sapiens [4]): > 2000
CCCCCCC(C)(C)c1cc(OC)c2c(c1)OC(C)(C)c1cnn(-c3ccc(Cl)c(Cl)c3)c1-2 | 2320 | 2260 |  | 
CCCCCCC(C)(C)c1cc(OCCO)c2c(c1)OC(C)(C)c1cn(CC)nc1-2 | 6510 | 211 | 31 | PB [14]: Active
CCCCCCC(C)(C)c1cc(O)c2c(c1)OC(C)(C)c1cnn(-c3cccc(OC)c3)c1-2 | 6440 | 562 | 11.5 | 
CCCCCCC(C)(C)c1cc(OCc2ccccc2)c2c(c1)OC(C)(C)c1cn(C)nc1-2 | 702 | 209 | 3.3 | 
CCCCCCC(C)(C)c1cc(OCCCBr)c2c(c1)OC(C)(C)c1cn(CC)nc1-2 | 657 | 87.1 | 7.5 | 
CCCCCCC(C)(C)c1cc(O)c2c(c1)OC(C)(C)c1cnn(-c3ccc(Cl)cc3Cl)c1-2 |  |  |  | Ki (Cannabinoid receptor 1 [1]; hek293): 5.2 nM; Ratio Ki (Homo sapiens [4]): > 7500
CCCCCCC(C)(C)c1cc(OCCCO)c2c(c1)OC(C)(C)c1cnn(-c3ccc(Cl)c(Cl)c3)c1-2 | > 40000 | > 40000 |  | 
CCCCC/C=C\C/C=C\C/C=C\C/C=C\CCCC(=O)OC(CO)CO [2-ARACHIDONOYLGLYCEROL] |  |  |  | PB [14]: Active
CCCCCCC(C)(C)c1cc(OCCCBr)c2c(c1)OC(C)(C)c1cn(C)nc1-2 | 1480 | 77.3 | 19.1 | inhibition (Cannabinoid receptor 2 [11]): Active; inhibition (Cannabinoid receptor 2 [12]): Active; PB [14]: Active
CCCCCCC(C)(C)c1cc(OCCCO)c2c(c1)OC(C)(C)c1cnn(-c3ccc(Cl)cc3Cl)c1-2 | > 40000 | > 40000 |  | 
CCCCCCC(C)(C)c1cc(O)c2c(c1)OC(C)(C)c1cnoc1-2 | 15.4 | 5.3 | 2.9 | inhibition (Cannabinoid receptor 2 [8]): Active; inhibition (Cannabinoid receptor 2 [9]): Active; Emax (Cannabinoid receptor 2 [5]): 98%; IC50 (Cannabinoid receptor 2 [5]): 134 nM; Emax (Cannabinoid receptor 2 [10]): 114%; EC50 (Cannabinoid receptor 1 [13]): 15.8 nM; PB [14]: Active
CCCCCCC(C)(C)c1cc2c(c3c1CCCO3)-c1nn(CC)cc1C(C)(C)O2 | > 40000 | 122 | > 330 | inhibition (Cannabinoid receptor 2 [8]): Active; inhibition (Cannabinoid receptor 2 [9]): Active; Emax (Cannabinoid receptor 2 [5]): 98%; IC50 (Cannabinoid receptor 2 [5]): 25.5 nM
CCCCCCC(C)(C)c1cc(OC)c2c(c1)OC(C)(C)c1cn(C)nc1-2 | 4160 | 66.4 | 62.6 | inhibition (Cannabinoid receptor 2 [7]): inactive; PB [14]: Active
CCCCCCC(C)(C)c1cc2c(c3c1CCCO3)-c1c(cnn1CC)C(C)(C)O2 | > 10000 | 564 | > 17.7 | PB [14]: Active
CCCCCCC(C)(C)c1cc(O)c2c(c1)OC(C)(C)c1cnn(-c3ccc(Cl)c(Cl)c3)c1-2 |  |  | 1.9 | Ki (Cannabinoid receptor 1 [1]; hek293): 514 nM; Ki (Cannabinoid receptor 2 [2]; hek293): 270 nM
CCCCCCC(C)(C)c1cc(OCCCO)c2c(c1)OC(C)(C)c1cnoc1-2 | 333 | 65.5 | 5.1 | inhibition (Cannabinoid receptor 2 [8]): Active; inhibition (Cannabinoid receptor 2 [9]): Active; Emax (Cannabinoid receptor 2 [5]): 91%; IC50 (Cannabinoid receptor 2 [5]): 14 nM; Emax (Cannabinoid receptor 2 [10]): 96%
C=C(C)[C@@H]1CCC(C)=C[C@H]1c1c(O)cc(CCCCC)cc1O [CANNABIDIOL] |  |  |  | PB [14]: Active
CCCCCCC(C)(C)c1cc(O)c2c(c1)OC(C)(C)c1cnn(CCO)c1-2 | 19.1 | 366 |  | Ratio Ki (Homo sapiens [4]): 19.1
